According to ChEMBL document CHEMBL3611989, “Discovery and characterization of aryl isonitriles as a new class of compounds versus methicillin- and vancomycin-resistant Staphylococcus aureus” (Eur J Med Chem, 2015):
In brackets after ≈: the same amount, converted by molar mass.

Key:
Staphylococcus aureus [1] = assay: Antimicrobial activity against methicillin-sensitive Staphylococcus aureus NRS72 assessed as reduction in bacterial growth incubated for 18 to 20 hrs at 37 degC by broth microdilution method; assay type: functional
In short: (§1)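 Modified CLSI broth microdilution. Bacterial suspension of about 1 × 10^5 CFU/mL in tryptic soy broth. Each agent was added in triplicate to the first row and serially diluted down the plate. Plates were incubated at 37 °C for 18-20 h. MIC was read as the lowest concentration with no visible growth.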

Staphylococcus aureus [2] = assay: Antimicrobial activity against methicillin-resistant Staphylococcus aureus USA100 assessed as reduction in bacterial growth incubated for 18 to 20 hrs at 37 degC by broth microdilution method; assay type: functional; in short: as §1
Staphylococcus aureus [3] = assay: Antimicrobial activity against methicillin-resistant Staphylococcus aureus USA200 assessed as reduction in bacterial growth incubated for 18 to 20 hrs at 37 degC by broth microdilution method; assay type: functional; in short: as §1
Staphylococcus aureus [4] = assay: Antimicrobial activity against methicillin-resistant Staphylococcus aureus USA300 assessed as reduction in bacterial growth incubated for 18 to 20 hrs at 37 degC by broth microdilution method; assay type: functional; in short: as §1
Staphylococcus aureus [5] = assay: Antimicrobial activity against methicillin-resistant Staphylococcus aureus USA500 assessed as reduction in bacterial growth incubated for 18 to 20 hrs at 37 degC by broth microdilution method; assay type: functional; in short: as §1
Staphylococcus aureus [6] = assay: Antimicrobial activity against methicillin-resistant Staphylococcus aureus USA700 assessed as reduction in bacterial growth incubated for 18 to 20 hrs at 37 degC by broth microdilution method; assay type: functional; in short: as §1
Staphylococcus aureus [7] = assay: Antimicrobial activity against methicillin-resistant Staphylococcus aureus NRS119 assessed as reduction in bacterial growth incubated for 18 to 20 hrs at 37 degC by broth microdilution method; assay type: functional; in short: as §1
Staphylococcus aureus [8] = assay: Antimicrobial activity against vancomycin-intermediate-resistant Staphylococcus aureus NRS1 assessed as reduction in bacterial growth incubated for 18 to 20 hrs at 37 degC by broth microdilution method; assay type: functional; in short: as §1
Staphylococcus aureus [9] = assay: Antimicrobial activity against vancomycin-resistant Staphylococcus aureus VRS2 assessed as reduction in bacterial growth incubated for 18 to 20 hrs at 37 degC by broth microdilution method; assay type: functional; in short: as §1
J774 [10] = assay: Cytotoxicity against mouse J774 cells assessed as reduction in cell viability at 32 uM incubated for 2 hrs by MTS assay; assay type: cell-based; details: j774, 2 h
In short: (§2)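 Murine J774 macrophages grown in DMEM with 10% FBS at 37 °C, 5% CO2. Compounds were tested in triplicate at 16, 32, 64 and 128 μM for 2 h, with DMSO-matched vehicle controls. MTS reagent was then added and absorbance read at OD490. Viability is given as percent of DMSO-treated cells (mean of triplicate ± standard deviation), compared by paired t-test (P < 0.05).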

J774 [11] = assay: Cytotoxicity against mouse J774 cells assessed as reduction in cell viability at 64 uM incubated for 2 hrs by MTS assay; assay type: cell-based; details: j774, 2 h; in short: as §2
J774 [12] = assay type: cell-based; details: mouse, j774, 2 h, 128 µM

Row | SMILES | MIC (Staphylococcus aureus [1]) [µM] | MIC (Staphylococcus aureus [2]) [µM] | MIC (Staphylococcus aureus [3]) [µM] | MIC (Staphylococcus aureus [4]) [µM] | MIC (Staphylococcus aureus [5]) [µM] | MIC (Staphylococcus aureus [6]) [µM] | MIC (Staphylococcus aureus [7]) [µM] | MIC (Staphylococcus aureus [8]) [µM] | MIC (Staphylococcus aureus [9]) [µM] | Activity (J774 [10]) | Activity (J774 [11]) | Activity (J774 [12])
1 | [C-]#[N+]c1ccccc1/C=C/c1ccccc1C(F)(F)F | 8 (≈ 2.19 µg/mL) | 16 (≈ 4.37 µg/mL) | 16 (≈ 4.37 µg/mL) | 32 (≈ 8.74 µg/mL) | 16 (≈ 4.37 µg/mL) | 16 (≈ 4.37 µg/mL) | > 128 | 8 (≈ 2.19 µg/mL) | 32 (≈ 8.74 µg/mL) | Non-toxic | Non-toxic | Toxic
2 | [C-]#[N+]c1ccccc1/C=C/c1ccc(C)cc1 | 16 (≈ 3.51 µg/mL) | 4 (≈ 0.877 µg/mL) | 4 (≈ 0.877 µg/mL) | 16 (≈ 3.51 µg/mL) | 32 (≈ 7.02 µg/mL) | 8 (≈ 1.75 µg/mL) | 64 (≈ 14 µg/mL) | 4 (≈ 0.877 µg/mL) | 32 (≈ 7.02 µg/mL) | Non-toxic | Non-toxic | Toxic
3 | [C-]#[N+]c1ccccc1/C=C/c1ccc([N+](=O)[O-])cc1 | 2 (≈ 0.501 µg/mL) | 4 (≈ 1 µg/mL) | 4 (≈ 1 µg/mL) |  |  |  | 16 (≈ 4 µg/mL) | 4 (≈ 1 µg/mL) | 8 (≈ 2 µg/mL) | Toxic | Toxic | Toxic
4 | [C-]#[N+]c1ccccc1/C=C/c1ccccn1 | 64 (≈ 13.2 µg/mL) | 64 (≈ 13.2 µg/mL) | 64 (≈ 13.2 µg/mL) | 16 (≈ 3.3 µg/mL) | 64 (≈ 13.2 µg/mL) | 32 (≈ 6.6 µg/mL) | 128 (≈ 26.4 µg/mL) | 64 (≈ 13.2 µg/mL) | 32 (≈ 6.6 µg/mL) | Non-toxic | Non-toxic | Toxic
5 | [C-]#[N+]c1ccccc1/C=C/c1cccnc1 | 64 (≈ 13.2 µg/mL) | 32 (≈ 6.6 µg/mL) | 32 (≈ 6.6 µg/mL) | 16 (≈ 3.3 µg/mL) | 32 (≈ 6.6 µg/mL) | 32 (≈ 6.6 µg/mL) | 64 (≈ 13.2 µg/mL) | 64 (≈ 13.2 µg/mL) | 32 (≈ 6.6 µg/mL) | Non-toxic | Non-toxic | Non-toxic
6 | [C-]#[N+]c1ccc(/C=C/c2cccnc2)cc1 | 16 (≈ 3.3 µg/mL) | 16 (≈ 3.3 µg/mL) | 32 (≈ 6.6 µg/mL) |  | 32 (≈ 6.6 µg/mL) | 16 (≈ 3.3 µg/mL) | 64 (≈ 13.2 µg/mL) | 32 (≈ 6.6 µg/mL) | 8 (≈ 1.65 µg/mL) | Non-toxic | Non-toxic | Toxic
7 | [C-]#[N+]c1ccc(/C=C/c2ccncc2)cc1 | 2 (≈ 0.412 µg/mL) | 8 (≈ 1.65 µg/mL) | 8 (≈ 1.65 µg/mL) |  |  | 8 (≈ 1.65 µg/mL) |  | 8 (≈ 1.65 µg/mL) | 4 (≈ 0.825 µg/mL) | Non-toxic | Non-toxic | Toxic
8 | [C-]#[N+]c1cccc(/C=C/c2ccccc2)c1 | 16 (≈ 3.28 µg/mL) | 32 (≈ 6.57 µg/mL) | 32 (≈ 6.57 µg/mL) | 16 (≈ 3.28 µg/mL) | > 128 | 16 (≈ 3.28 µg/mL) | 64 (≈ 13.1 µg/mL) | 32 (≈ 6.57 µg/mL) | 32 (≈ 6.57 µg/mL) | Non-toxic | Non-toxic | Toxic
9 | [C-]#[N+]c1ccc(/C=C/c2ccccc2)cc1 | 4 (≈ 0.821 µg/mL) | 4 (≈ 0.821 µg/mL) | 32 (≈ 6.57 µg/mL) | 4 (≈ 0.821 µg/mL) | 16 (≈ 3.28 µg/mL) | 64 (≈ 13.1 µg/mL) | > 128 | > 128 | > 128 | Non-toxic | Non-toxic | Non-toxic
10 | [C-]#[N+]c1ccccc1-c1ccc2ccccc2c1 | 16 (≈ 3.67 µg/mL) | 16 (≈ 3.67 µg/mL) | 64 (≈ 14.7 µg/mL) | 64 (≈ 14.7 µg/mL) | 32 (≈ 7.34 µg/mL) | 16 (≈ 3.67 µg/mL) | 32 (≈ 7.34 µg/mL) | 4 (≈ 0.917 µg/mL) | 64 (≈ 14.7 µg/mL) | Non-toxic | Non-toxic | Toxic
11 | CC(=O)NC[C@H]1CN(c2ccc(N3CCOCC3)c(F)c2)C(=O)O1 [LINEZOLID] | 2 (≈ 0.675 µg/mL) | < 1 | 2 (≈ 0.675 µg/mL) | 2 (≈ 0.675 µg/mL) | < 1 | 2 (≈ 0.675 µg/mL) | 64 (≈ 21.6 µg/mL) | < 1 | < 1 |  |  | 
